Assay results as given in PMC3607822 (The Journal of General Physiology, 2013).

Columns and labels:
[1] = target: T1, CNGA3 RR-EE (R643E, R646E) channels (Homo sapiens, UniProt Q16281, R643E/R646E); assay: Inside-out patch clamp, CNGA3 RR-EE; type: biochemical
T1 sequence (Q16281 1-694 R643E/R646E): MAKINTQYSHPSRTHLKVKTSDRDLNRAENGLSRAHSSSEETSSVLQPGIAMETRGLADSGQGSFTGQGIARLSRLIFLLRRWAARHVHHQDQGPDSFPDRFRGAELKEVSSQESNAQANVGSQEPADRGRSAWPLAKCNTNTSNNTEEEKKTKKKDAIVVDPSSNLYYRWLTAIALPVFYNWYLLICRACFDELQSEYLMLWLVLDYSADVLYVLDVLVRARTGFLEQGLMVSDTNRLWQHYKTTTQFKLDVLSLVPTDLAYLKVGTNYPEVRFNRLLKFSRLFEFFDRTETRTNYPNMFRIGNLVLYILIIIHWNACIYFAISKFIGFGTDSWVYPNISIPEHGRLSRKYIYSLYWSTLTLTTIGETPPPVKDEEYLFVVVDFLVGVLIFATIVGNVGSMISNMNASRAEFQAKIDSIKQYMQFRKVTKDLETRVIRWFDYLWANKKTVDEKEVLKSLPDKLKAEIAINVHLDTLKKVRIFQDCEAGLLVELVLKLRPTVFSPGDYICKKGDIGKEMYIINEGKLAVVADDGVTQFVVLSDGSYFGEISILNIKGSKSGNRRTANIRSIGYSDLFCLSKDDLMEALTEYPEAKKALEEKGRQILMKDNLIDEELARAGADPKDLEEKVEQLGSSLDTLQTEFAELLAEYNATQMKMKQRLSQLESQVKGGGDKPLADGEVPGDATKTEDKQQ

[2] = target: CNGA3 ΔN (2-156), 613X channels (Homo sapiens, UniProt Q16281); assay: Inside-out patch clamp, CNGA3 ΔN; type: biochemical
[3] = target: CNGA3 N7R-A (R72A, R75A, R81A, R82A, R86A, R101A, R103A) channels (Homo sapiens, UniProt Q16281, R101A/R103A/R72A/R75A/R81A/R82A/R86A); assay: Inside-out patch clamp, CNGA3 N7R-A; type: biochemical
[4] = target: CNGA3 N5R-A, 613X channels (Homo sapiens, UniProt Q16281, R72A/R75A/R81A/R82A/R86A); assay: Inside-out patch clamp, CNGA3 N5R-A, 613X; type: biochemical
[5] = target: CNGA3 N2R-A, 613X channels (Homo sapiens, UniProt Q16281, R101A/R103A); assay: Inside-out patch clamp, CNGA3 N2R-A, 613X; type: biochemical
CNGA3 D609K channels = CNGA3 D609K channels (Homo sapiens, UniProt Q16281, D609K); assay: Inside-out patch clamp, CNGA3 D609K; type: biochemical; conditions: estimated using tetracaine block
[6] = tested on: PA-LP+RR-QQ CNGA3 channels; assay: Inside-out patch clamp, coexpression of A3 PA-LP with A3 RR-QQ; type: biochemical, human; conditions: 1 µM PIP3
CNGA1 homomeric channels = CNGA1 homomeric channels (Bos taurus, UniProt Q00194); assay: Inside-out patch clamp, homomeric CNGA1; type: biochemical, bovine; conditions: PIP3 or PIP2 application
Chain of CNGA1 homomeric channels (Q00194 whole entry): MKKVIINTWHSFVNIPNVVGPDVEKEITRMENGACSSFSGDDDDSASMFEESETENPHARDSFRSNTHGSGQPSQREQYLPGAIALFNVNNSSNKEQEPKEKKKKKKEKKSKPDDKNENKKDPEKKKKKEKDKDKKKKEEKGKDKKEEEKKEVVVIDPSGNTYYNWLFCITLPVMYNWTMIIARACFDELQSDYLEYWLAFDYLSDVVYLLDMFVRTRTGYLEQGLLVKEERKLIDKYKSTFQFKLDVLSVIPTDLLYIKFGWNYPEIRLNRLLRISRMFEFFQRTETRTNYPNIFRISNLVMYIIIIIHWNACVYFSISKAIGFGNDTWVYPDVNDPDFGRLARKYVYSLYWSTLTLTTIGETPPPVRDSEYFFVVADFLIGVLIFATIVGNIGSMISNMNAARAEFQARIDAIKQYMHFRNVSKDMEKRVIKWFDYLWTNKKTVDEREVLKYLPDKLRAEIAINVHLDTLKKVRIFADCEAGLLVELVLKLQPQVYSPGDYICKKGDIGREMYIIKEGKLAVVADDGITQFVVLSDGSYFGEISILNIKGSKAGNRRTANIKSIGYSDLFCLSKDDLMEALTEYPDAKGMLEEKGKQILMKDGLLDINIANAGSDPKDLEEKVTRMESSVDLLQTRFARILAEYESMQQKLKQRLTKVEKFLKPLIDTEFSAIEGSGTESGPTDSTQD

A2ΔN+B3 channels = A2ΔN+B3 channels (UniProt Q00195+Q9NQW8, DEL61-90); assay: Inside-out patch clamp, A2ΔN+B3; type: biochemical, rat, human; conditions: 1 µM PIP3
Procedure, shortened: (§1)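 Subunit cRNAs (~20 ng, B in excess over A) injected into stage IV Xenopus oocytes; inside-out patches 2–7 d later, 20–22°C, symmetric 130 mM NaCl, 0.2 mM EDTA, 3 mM Hepes pH 7.2. Heteromer formation checked by 25 µM l-cis-diltiazem with 1 mM cGMP. diC8 phosphoinositides applied intracellularly in phosphatase-inhibitor cocktail. cGMP dose–response at +80 mV, leak-subtracted, Hill fit before/after for K1/2; mean ± SEM.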

A2ΔN+B1 channels = A2ΔN+B1 channels (UniProt Q00195+Q14028, DEL61-90); assay: Inside-out patch clamp, A2ΔN+B1; type: biochemical, rat, human; conditions: 1 µM PIP3
Procedure, shortened: as §1

[7] = target: wild-type CNGA2 with CNGB3 channels (UniProt Q00195+Q9NQW8); assay: Inside-out patch clamp, CNGA2 with CNGB3; type: biochemical, rat, human; conditions: 1 µM PIP3
Procedure, shortened: as §1

[8] = target: CNGA3 with CNGB1 channels (Homo sapiens, UniProt Q14028+Q16281); assay: Inside-out patch clamp, CNGA3 with CNGB1; type: biochemical; conditions: 1 µM PIP3
Procedure, shortened: as §1

[9] = target: GST fusion of CNGA3 C-terminal region (A3C, amino acids 612–694) (Homo sapiens, UniProt Q16281); assay: In vitro PIP3-agarose bead pull-down, A3C; type: binding; conditions: PIP3-agarose beads, anti-GST immunoblot; not quantitative
Procedure, shortened: (§2)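 Recombinant GST fusions of channel fragments expressed in E. coli and purified; soluble fraction kept after 20,000 g, 4°C, 30 min. Protein (2 µg/ml) rocked with PIP3- or control agarose beads, 2 h, 4°C, in 10 mM Hepes pH 7.4, 50 mM NaCl, 2 mM EDTA, 0.25% Triton X-100, 0.25% NP-40. Five washes, elution in sample buffer, reducing SDS gel, anti-GST (1:2,000, overnight) immunoblot, chemiluminescence; […].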

[10] = target: GST fusion of CNGA3 N-terminal region (A3N, amino acids 1–164) (Homo sapiens, UniProt Q16281); assay: In vitro PIP3-agarose bead pull-down, A3N; type: binding; conditions: PIP3-agarose beads, anti-GST immunoblot
Procedure, shortened: as §2

[11] = read-out: K1/2 cGMP, +80 mV, no PIPn

Hill coefficient ([1]; cGMP activation)	EC50 [1, 11] [µM]	Po max cGMP ([1]; saturating cGMP)	Hill coefficient ([2]; cGMP activation)	EC50 [2, 11] [µM]	Hill coefficient ([3]; cGMP activation)	EC50 [3, 11] [µM]	Hill coefficient ([4]; cGMP activation)	EC50 [4, 11] [µM]	Hill coefficient ([5]; cGMP activation)	EC50 [5, 11] [µM]	Po max cGMP (CNGA3 D609K channels)	effect on relative cAMP efficacy (CNGA1 homomeric channels)	regulation of K1/2 cGMP by PIP3 (A2ΔN+B3 channels)	regulation of K1/2 cGMP by PIP3 (A2ΔN+B1 channels)	regulation of K1/2 cGMP by PIP3 [7]	regulation of K1/2 cGMP by PIP3 [8]	in vitro PIP3 binding [9]	in vitro PIP3 binding [10]	Compound	Imax cAMP/cGMP (PIP3/control) [6]
1.95 ± 0.05 (4)	8.29 ± 0.47	0.93 ± 0.03 (4)	1.66 ± 0.10 (6)	15.8 ± 2.8	1.59 ± 0.18 (4)	8.89 ± 1.15	1.71 ± 0.05 (8)	16.7 ± 0.98	1.68 ± 0.03 (4)	16.1 ± 0.59	0.78 ± 0.01	–	–	–	–	–	–	–	Nc1nc2c(ncn2[C@@H]2O[C@@H]3COP(=O)(O)O[C@H]3[C@H]2O)c(=O)[nH]1 [cGMP, cyclic guanosine monophosphate]	–
–	–	–	–	–	–	–	–	–	–	–	–	decreased relative cAMP efficacy	insensitive to regulation by PIP3	insensitive to regulation by PIP3	PIP3-sensitive	PIP3-sensitive	binding was observed	able to directly bind PIP3	phosphatidylinositol (3,4,5)-trisphosphate [PIP3]	1.67 ± 0.06
